Test results from ChEMBL document CHEMBL3856248, “2-Benzylidene-1-indanone derivatives as inhibitors of monoamine oxidase” (Bioorg Med Chem Lett, 2016).

Experiments:
[1] = target: T1, Amine oxidase [flavin-containing] A (Homo sapiens, UniProt P21397); assay: Inhibition of recombinant human MAO-A using kynuramine as substrate after 20 mins by fluorescence spectrophotometric analysis
T1 sequence (P21397 whole entry): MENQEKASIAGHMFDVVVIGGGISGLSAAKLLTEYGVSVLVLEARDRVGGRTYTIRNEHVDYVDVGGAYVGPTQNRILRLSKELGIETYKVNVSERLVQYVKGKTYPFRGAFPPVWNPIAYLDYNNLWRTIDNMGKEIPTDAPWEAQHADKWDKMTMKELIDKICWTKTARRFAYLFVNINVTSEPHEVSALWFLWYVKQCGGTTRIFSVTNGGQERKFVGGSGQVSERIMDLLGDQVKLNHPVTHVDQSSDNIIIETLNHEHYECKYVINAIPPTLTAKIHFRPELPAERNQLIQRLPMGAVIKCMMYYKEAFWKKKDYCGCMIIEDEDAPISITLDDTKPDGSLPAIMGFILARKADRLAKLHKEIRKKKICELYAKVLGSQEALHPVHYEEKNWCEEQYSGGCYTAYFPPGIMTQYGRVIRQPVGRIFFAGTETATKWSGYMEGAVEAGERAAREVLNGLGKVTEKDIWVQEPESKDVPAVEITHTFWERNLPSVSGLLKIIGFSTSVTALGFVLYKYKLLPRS
Method in brief: (§1)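 Recombinant human enzyme incubated with kynuramine and test inhibitor at 37 °C for 20 min; stopped with 2 N NaOH. The 4-hydroxyquinoline product is read at endpoint by fluorescence in alkaline medium. Inhibitor-free controls run each time.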

[2] = target: T2, Amine oxidase [flavin-containing] B (Homo sapiens, UniProt P27338); assay: Inhibition of recombinant human MAO-B using kynuramine as substrate after 20 mins by fluorescence spectrophotometric analysis; method in brief: as §1
T2 sequence (P27338 whole entry): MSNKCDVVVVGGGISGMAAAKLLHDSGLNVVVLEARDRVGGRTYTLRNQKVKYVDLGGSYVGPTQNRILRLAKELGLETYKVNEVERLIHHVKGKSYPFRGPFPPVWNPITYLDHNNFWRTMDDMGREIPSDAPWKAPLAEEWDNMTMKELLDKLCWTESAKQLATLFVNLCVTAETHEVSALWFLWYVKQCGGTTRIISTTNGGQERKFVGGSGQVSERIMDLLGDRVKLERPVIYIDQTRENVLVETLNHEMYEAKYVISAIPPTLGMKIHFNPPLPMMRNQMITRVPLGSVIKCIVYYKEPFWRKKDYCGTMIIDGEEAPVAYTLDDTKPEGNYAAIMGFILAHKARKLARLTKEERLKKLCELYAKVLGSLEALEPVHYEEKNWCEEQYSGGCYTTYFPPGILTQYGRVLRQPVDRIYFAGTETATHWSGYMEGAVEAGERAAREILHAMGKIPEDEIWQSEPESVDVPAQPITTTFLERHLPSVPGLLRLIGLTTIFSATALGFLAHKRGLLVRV

[3] = species: Homo sapiens; assay: Selectivity index, ratio of IC50 for recombinant human MAO-A to IC50 for recombinant human MAO-B
Method in brief: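 Ratio of IC50 for MAO-A to IC50 for MAO-B. Both are from the kynuramine fluorescence assay with recombinant human enzymes (37 °C, 20 min, endpoint 4-hydroxyquinoline).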

[4] = target: T3, Amine oxidase [flavin-containing] B (Rattus norvegicus, UniProt P19643); assay: Inhibition of Sprague-Dawley rat brain mitochondrial MAO-B using DMAPEA as substrate by HPLC analysis
T3 sequence (P19643 whole entry): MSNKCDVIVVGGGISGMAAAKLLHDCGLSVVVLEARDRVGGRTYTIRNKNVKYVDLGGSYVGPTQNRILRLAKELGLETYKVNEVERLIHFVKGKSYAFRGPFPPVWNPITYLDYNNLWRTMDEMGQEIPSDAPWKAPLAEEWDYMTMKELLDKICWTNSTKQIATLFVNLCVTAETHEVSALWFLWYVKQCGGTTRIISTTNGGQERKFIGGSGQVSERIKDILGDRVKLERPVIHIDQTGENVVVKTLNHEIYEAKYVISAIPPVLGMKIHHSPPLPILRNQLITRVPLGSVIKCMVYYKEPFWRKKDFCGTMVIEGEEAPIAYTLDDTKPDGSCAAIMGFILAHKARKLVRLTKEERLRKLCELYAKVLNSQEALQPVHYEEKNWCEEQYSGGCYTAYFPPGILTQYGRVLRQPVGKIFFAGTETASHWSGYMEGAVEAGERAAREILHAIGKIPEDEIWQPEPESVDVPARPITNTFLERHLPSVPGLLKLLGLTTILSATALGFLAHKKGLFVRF

[5] = target: T1, Amine oxidase [flavin-containing] A; assay: Irreversible inhibition of recombinant human MAO-A assessed as residual activity pre-incubated at 4 times IC50 for 15 mins followed by dialysis for 24 hrs and subsequent kynuramine addition measured after 20 mins by fluorescence spectrophotometric analysis relative to untreated control
[6] = target: T4, Amine oxidase [flavin-containing] A (Rattus norvegicus, UniProt P21396); assay: Inhibition of Wistar rat liver mitochondrial MAO-A using […] as substrate after 1 hr by spectrophotometric analysis
T4 sequence (P21396 whole entry): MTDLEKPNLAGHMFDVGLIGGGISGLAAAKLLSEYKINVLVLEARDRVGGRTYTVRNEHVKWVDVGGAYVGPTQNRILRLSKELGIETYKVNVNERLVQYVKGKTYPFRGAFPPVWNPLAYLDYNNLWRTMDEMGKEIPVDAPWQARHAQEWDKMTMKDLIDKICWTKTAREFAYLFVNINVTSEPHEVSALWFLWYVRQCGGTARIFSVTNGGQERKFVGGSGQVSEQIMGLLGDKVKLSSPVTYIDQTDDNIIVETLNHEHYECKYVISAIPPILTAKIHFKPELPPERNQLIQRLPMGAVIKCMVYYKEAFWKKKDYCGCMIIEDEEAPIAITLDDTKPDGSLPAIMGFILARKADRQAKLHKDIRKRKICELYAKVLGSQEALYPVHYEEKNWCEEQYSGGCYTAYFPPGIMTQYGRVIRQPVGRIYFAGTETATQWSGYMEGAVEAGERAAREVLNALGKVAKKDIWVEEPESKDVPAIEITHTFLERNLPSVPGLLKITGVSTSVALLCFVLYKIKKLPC

[7] = target: T1, Amine oxidase [flavin-containing] A; assay: Reversible inhibition of recombinant human MAO-A assessed as residual activity pre-incubated at 4 times IC50 for 15 mins followed by dialysis for 24 hrs and subsequent kynuramine addition measured after 20 mins by fluorescence spectrophotometric analysis relative to untreated control
[8] = target: T1, Amine oxidase [flavin-containing] A; assay: Reversible inhibition of recombinant human MAO-A assessed as residual activity pre-incubated at 4 times IC50 for 15 mins followed by kynuramine addition measured after 20 mins by fluorescence spectrophotometric analysis relative to untreated control
Method in brief: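 Undialysed comparison: MAO-A is pre-incubated 15 min with inhibitor at 4 × IC50 without dialysis. Residual activity is measured after kynuramine addition as in the IC50 assay (37 °C, 20 min, 2 N NaOH stop, fluorescence of 4-hydroxyquinoline). It is expressed relative to the inhibitor-free control.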

SMILES	IC50 [1]	IC50 [2]	Ratio IC50 [3]	IC50 [4]	IC50 [6]	Activity [7]	Activity [8]	Activity [5]
N#Cc1ccc(/C=C2\Cc3cc(O)ccc3C2=O)cc1	2080 nM	316 nM	6.6	–	–	–	–	–
CN(C)c1ccc(/C=C2\Cc3cc(O)ccc3C2=O)cc1	1720 nM	768 nM	2.2	–	–	–	–	–
COc1ccc2c(c1)C(=O)/C(=C/c1ccccc1OC)O2	–	–	–	11600 nM	–	–	–	–
O=C1/C(=C/c2ccc(O)cc2)Cc2cc(O)ccc21	1670 nM	2740 nM	0.6	–	–	–	–	–
O=C1/C(=C/c2ccccc2)Cc2ccccc21	5430 nM	2570 nM	2.1	–	–	–	–	–
O=C1/C(=C/c2ccc(F)cc2)Cc2cc(O)ccc21	679 nM	47 nM	14	–	–	–	–	–
C#CCN(C)Cc1ccccc1 [PARGYLINE]	–	–	–	–	–	–	–	1.7%
O=C1/C(=C/c2ccc(Cl)cc2)Cc2cc(O)ccc21	741 nM	13 nM	57	–	–	–	–	–
O=C(/C=C/c1ccc(O)cc1)c1ccc(O)cc1O [ISOLIQUIRITIGENIN]	–	–	–	–	17300 nM	–	–	–
O=C1/C(=C/c2ccccc2)Cc2ccc(O)cc21	440 nM	2420 nM	0.2	–	–	–	–	–
COc1ccc2c(c1)C/C(=C\c1ccc(N(C)C)cc1)C2=O	11500 nM	60 nM	192	–	–	–	–	–
CC(C)c1ccc(/C=C2\Cc3cc(O)ccc3C2=O)cc1	961 nM	215 nM	4.5	–	–	–	–	–
CN(C)c1ccc(/C=C2\Cc3ccccc3C2=O)cc1	1520 nM	31 nM	49	–	–	–	–	–

Continued, in another order:

IC50 [1]	IC50 [2]	Ratio IC50 [3]	IC50 [4]	IC50 [6]	Activity [7]	Activity [8]	SMILES	Activity [5]
1190 nM	471 nM	2.5	–	–	–	–	COc1cccc(/C=C2\Cc3cc(O)ccc3C2=O)c1	–
157 nM	30 nM	5.2	–	–	–	–	O=C1/C(=C/c2cccc(Cl)c2)Cc2cc(O)ccc21	–
444 nM	130 nM	3.4	–	–	–	–	N#Cc1cccc(/C=C2\Cc3cc(O)ccc3C2=O)c1	–
458 nM	84 nM	5.5	–	–	–	–	O=C1/C(=C/c2cccc(F)c2)Cc2cc(O)ccc21	–
235 nM	14 nM	17	–	–	–	–	O=C1/C(=C/c2ccc(Cl)c(Cl)c2)Cc2cc(O)ccc21	–
1200 nM	966 nM	1.2	–	–	–	–	O=C1/C(=C/c2cccc(O)c2)Cc2cc(O)ccc21	–
131 nM	13 nM	10	–	–	99%	50%	O=C1/C(=C/c2cccc(Br)c2)Cc2cc(O)ccc21	–
860 nM	52 nM	17	–	–	–	–	Cc1cccc(/C=C2\Cc3cc(O)ccc3C2=O)c1	–
3220 nM	5.2 nM	619	–	–	–	–	Cc1ccc(/C=C2\Cc3cc(O)ccc3C2=O)cc1	–
–	9.2 nM	> 10900	–	–	–	–	COc1ccc2c(c1)C/C(=C\c1ccccc1)C2=O	–
1050 nM	5.3 nM	198	–	–	–	–	O=C1/C(=C/c2ccc(Br)cc2)Cc2cc(O)ccc21	–
1940 nM	376 nM	5.2	–	–	–	–	O=C1/C(=C/c2ccccc2)Cc2cc(O)ccc21	–
